ChEMBL document CHEMBL5104115, “Design, synthesis of novel triptolide-glucose conjugates targeting glucose Transporter-1 and their selective antitumor effect” (Eur J Med Chem, 2022)
pIC50: −log10 of the molar value.

Tests used:
[1] = tested on: NCI-H1975; assay: Cytotoxicity against human NCI-H1975 cells incubated for 72 hrs by MTT assay; type: functional, cell-based; settings: NCI-H1975, 72 h
Procedure, shortened: (§1)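 Cells seeded at 4000/well, incubated overnight, then exposed to a range of concentrations, or DMSO vehicle, for 72 h. MTT (5 mg/mL solution) added for 4 h and formazan dissolved in DMSO. Absorbance read at 570 nm, and IC50 derived from the curves. Tumor lines were grown in RPMI 1640; HUVEC, HaCaT and LO2 were grown in DMEM, each with 10% FBS at 37 °C and 5% CO2.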

[2] = Octanol-water partition coefficient, logD of the compound in PBS at pH 7.4 by liquid chromatography based mass spectrometric analysis; type: physicochemical
Procedure, shortened: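 Shake-flask method: 3.0 mg compound dissolved in PBS-saturated n-octanol and rotated 24 h at room temperature. The octanol phase was then mixed with octanol-saturated PBS, rotated another 24 h and centrifuged. Both phases quantified by LC-MS against a standard curve, and log P = log(C octanol/C water).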

[3] = tested on: HT-29; assay: Cytotoxicity against human HT-29 cells incubated for 72 hrs by MTT assay; type: functional, cell-based; settings: HT-29, 72 h; procedure, shortened: as §1
[4] = tested on: NCI-H460; assay: Cytotoxicity against human NCI-H460 cells incubated for 72 hrs by MTT assay; type: functional, cell-based; settings: NCI-H460, 72 h; procedure, shortened: as §1
[5] = tested on: HCT-116; assay: Cytotoxicity against human HCT-116 cells incubated for 72 hrs by MTT assay; type: functional, cell-based; settings: HCT-116, 72 h; procedure, shortened: as §1
[6] = tested on: SW-620; assay: Cytotoxicity against human SW-620 cells incubated for 72 hrs by MTT assay; type: functional, cell-based; settings: SW-620, 72 h; procedure, shortened: as §1
[7] = tested on: MDA-MB-231; assay: Cytotoxicity against human MDA-MB-231 cells incubated for 72 hrs by MTT assay; type: functional, cell-based; settings: MDA-MB-231, 72 h; procedure, shortened: as §1
[8] = Cytotoxicity against human L02 cells incubated for 72 hrs by MTT assay; type: toxicity, cell-based; procedure, shortened: as §1
[9] = Cytotoxicity against human HaCaT cells incubated for 72 hrs by MTT assay; type: toxicity, cell-based; procedure, shortened: as §1
[10] = Cytotoxicity against HUVEC incubated for 72 hrs by MTT assay; type: toxicity, cell-based; settings: human, HUVEC cells; procedure, shortened: as §1
[11] = tested on: NCI-H1975; assay: Antitumor activity against human NCI-H1975 cells xenografted in BALB/c nude mouse assessed as tumor growth inhibition at 15 mg/kg, ip, q3d for 2 weeks relative to control; settings: NCI-H1975, 336 h, read-out: TGI

| Structure (SMILES) | pIC50 [1] | logD [2] | pIC50 [3] | pIC50 [4] | pIC50 [5] | pIC50 [6] | pIC50 [7] | IC50 at 72 h [8] [nM] | IC50 at 72 h [9] [nM] | IC50 at 72 h [10] [nM] | inhibition in vivo at 15 mg/kg [11] [%] |
| --- | --- | --- | --- | --- | --- | --- | --- | --- | --- | --- | --- |
| CC(C)[C@]12O[C@H]1[C@@H]1O[C@]13[C@]1(O[C@H]1C[C@H]1C4=C(CC[C@@]13C)C(=O)OC4)[C@@H]2OC(=O)CCC(=O)O[C@H]1[C@H](O)[C@@H](CO)OC(O)[C@@H]1O (stereo partly specified) | 5.66 | -0.772 | 5.29 | 5.79 | 5.57 | 5.59 | 5.61 | 1380 | 4830 | 4930 |  |
| CC(C)[C@]12O[C@H]1[C@@H]1O[C@]13[C@]1(O[C@H]1C[C@H]1C4=C(CC[C@@]13C)C(=O)OC4)[C@@H]2OC(=O)CCC(=O)O[C@@H]1O[C@H](CO)[C@@H](O)[C@H](O)[C@H]1O | 5.73 | -0.558 | 5.54 | 5.57 | 5.63 | 5.26 | 5.64 | 1380 | 1630 | 8140 |  |
| CC(C)[C@]12O[C@H]1[C@@H]1O[C@]13[C@]1(O[C@H]1C[C@H]1C4=C(CC[C@@]13C)C(=O)OC4)[C@@H]2OC(=O)CCC(=O)O[C@H]1[C@H](O)[C@@H](O)C(O)O[C@@H]1CO (stereo partly specified) | 5.60 | -0.331 | 5.39 | 5.51 | 5.35 | 4.96 | 5.25 | 1800 | 4750 | 2360 |  |
| CC(=O)O[C@H]1C(=O)[C@@]2(C)[C@H]([C@H](OC(=O)c3ccccc3)[C@]3(O)C[C@H](OC(=O)[C@H](O)[C@@H](NC(=O)c4ccccc4)c4ccccc4)C(C)=C1C3(C)C)[C@]1(OC(C)=O)CO[C@@H]1C[C@@H]2O [PACLITAXEL] |  |  |  |  |  |  |  |  |  |  | 56.9 |
